Test results published in publication PMC6210075 (ACS Omega, 2018).

How the values were obtained:
[1] = molecular target: T1, human FAAH (Homo sapiens, UniProt O00519); assay: FAAH fluorescent inhibition assay; assay type: biochemical; settings: for decrease in activity/potency toward FAAH: compared to PF-750
T1 sequence (O00519 1-579): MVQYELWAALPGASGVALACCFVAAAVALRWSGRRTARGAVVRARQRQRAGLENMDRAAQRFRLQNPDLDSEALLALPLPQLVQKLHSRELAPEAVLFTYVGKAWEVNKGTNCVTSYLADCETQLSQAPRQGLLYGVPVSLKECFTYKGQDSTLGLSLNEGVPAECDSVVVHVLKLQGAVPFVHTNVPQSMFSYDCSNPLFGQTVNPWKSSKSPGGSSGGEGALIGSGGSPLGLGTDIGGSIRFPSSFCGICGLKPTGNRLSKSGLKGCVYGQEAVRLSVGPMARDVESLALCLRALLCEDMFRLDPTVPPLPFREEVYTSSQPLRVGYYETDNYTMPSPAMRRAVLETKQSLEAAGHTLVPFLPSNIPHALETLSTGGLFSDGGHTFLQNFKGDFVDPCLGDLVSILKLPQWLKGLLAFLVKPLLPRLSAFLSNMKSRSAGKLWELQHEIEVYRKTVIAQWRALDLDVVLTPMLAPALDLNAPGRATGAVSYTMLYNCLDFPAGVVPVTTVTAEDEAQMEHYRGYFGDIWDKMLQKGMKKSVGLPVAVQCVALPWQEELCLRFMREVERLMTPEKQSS

[2] = molecular target: T2, rat FAAH (Rattus norvegicus, UniProt P97612); assay: FAAH fluorescent inhibition assay, rat brain microsomes; assay type: biochemical; settings: FAAH IC50 (5 min pre-incubation), 5 min pre-incubation
T2 sequence (P97612 1-579): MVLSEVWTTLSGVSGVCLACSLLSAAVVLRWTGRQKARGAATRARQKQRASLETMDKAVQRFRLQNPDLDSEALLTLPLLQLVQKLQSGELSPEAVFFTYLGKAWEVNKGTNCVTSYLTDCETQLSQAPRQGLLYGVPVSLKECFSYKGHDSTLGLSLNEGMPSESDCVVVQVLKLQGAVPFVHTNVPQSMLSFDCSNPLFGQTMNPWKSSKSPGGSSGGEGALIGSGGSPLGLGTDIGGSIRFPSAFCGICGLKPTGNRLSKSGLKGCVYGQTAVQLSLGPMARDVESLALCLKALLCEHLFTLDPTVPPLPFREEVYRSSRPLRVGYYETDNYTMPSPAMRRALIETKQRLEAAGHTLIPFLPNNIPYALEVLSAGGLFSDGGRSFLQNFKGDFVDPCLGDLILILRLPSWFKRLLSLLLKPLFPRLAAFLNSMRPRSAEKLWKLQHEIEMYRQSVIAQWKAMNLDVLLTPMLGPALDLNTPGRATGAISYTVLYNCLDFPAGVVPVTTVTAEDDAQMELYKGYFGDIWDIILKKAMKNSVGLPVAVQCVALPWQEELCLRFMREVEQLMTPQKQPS
Outline: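 Rat brain microsomes: tissue homogenized in 20 mM phosphate (pH 7.4, 5 mM EDTA), spun at 9000g for 20 min, then 100 000g for 1 h, and stored at −80 °C. OMP (100 μM final) in 0.1 M sodium phosphate pH 8, 0.1 mg/mL BSA, 2% DMSO, 37 °C. Fluorescence (ex 303/em 394 nm) read every 30 s for 10 min. No-enzyme background subtracted. IC50 from linear regression of log[I] vs % remaining activity; triplicates.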

[3] = molecular target: T3, serine hydrolases (Mus musculus, UniProt O08914); assay: Activity-based protein profiling; assay type: biochemical; settings: mouse brain tissue homogenate, inhibitor 20 µM
T3 sequence (O08914 1-579): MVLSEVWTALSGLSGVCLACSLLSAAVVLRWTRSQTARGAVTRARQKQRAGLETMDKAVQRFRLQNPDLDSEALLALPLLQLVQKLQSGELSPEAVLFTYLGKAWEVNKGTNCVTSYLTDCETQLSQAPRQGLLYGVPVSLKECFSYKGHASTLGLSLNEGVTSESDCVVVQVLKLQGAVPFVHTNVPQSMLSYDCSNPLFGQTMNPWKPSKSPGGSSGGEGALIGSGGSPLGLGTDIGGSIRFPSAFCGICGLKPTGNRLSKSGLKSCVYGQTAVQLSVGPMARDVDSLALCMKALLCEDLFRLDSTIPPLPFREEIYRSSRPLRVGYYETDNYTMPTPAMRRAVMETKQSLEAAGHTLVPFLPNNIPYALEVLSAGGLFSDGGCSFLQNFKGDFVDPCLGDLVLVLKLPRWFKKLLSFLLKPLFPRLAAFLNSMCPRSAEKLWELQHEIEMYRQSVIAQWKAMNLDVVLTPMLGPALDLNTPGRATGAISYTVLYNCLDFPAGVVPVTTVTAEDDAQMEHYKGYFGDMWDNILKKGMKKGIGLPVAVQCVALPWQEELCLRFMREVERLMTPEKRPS

[4] = system: serine hydrolases; assay: Activity-based protein profiling; assay type: biochemical, mouse; settings: mouse liver tissue homogenate, inhibitor 20 µM
[5] = molecular target: T4, human sEH (Homo sapiens, UniProt P34913); assay: FRET-based displacement assay for inhibitor dissociation from sEH; assay type: binding
T4 sequence (P34913 1-555): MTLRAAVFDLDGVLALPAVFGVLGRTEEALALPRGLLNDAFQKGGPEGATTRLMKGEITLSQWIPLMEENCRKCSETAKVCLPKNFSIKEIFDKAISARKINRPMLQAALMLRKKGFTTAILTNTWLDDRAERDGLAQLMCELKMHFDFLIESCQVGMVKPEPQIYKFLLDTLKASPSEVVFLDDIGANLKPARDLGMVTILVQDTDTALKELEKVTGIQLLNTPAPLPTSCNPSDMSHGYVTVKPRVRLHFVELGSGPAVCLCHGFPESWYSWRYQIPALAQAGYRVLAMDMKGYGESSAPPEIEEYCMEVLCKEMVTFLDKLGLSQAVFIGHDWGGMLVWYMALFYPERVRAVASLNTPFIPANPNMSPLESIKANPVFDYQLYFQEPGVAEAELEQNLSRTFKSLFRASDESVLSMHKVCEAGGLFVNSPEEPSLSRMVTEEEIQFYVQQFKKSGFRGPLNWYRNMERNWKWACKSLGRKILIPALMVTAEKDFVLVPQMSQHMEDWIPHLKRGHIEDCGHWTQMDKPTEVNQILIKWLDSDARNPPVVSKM

[6] = Cassette dosing pharmacokinetics in rats; assay type: in vivo; settings: male, Sprague-Dawley, rat, whole blood, po, 1 mg/kg
Outline: (§1)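 Test compounds were given as a cassette cocktail at 1 mg/kg each, p.o. in PEG300, to groups of 4 rats or 4 mice. Blood was taken by tail vein at set intervals and group averages were used.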

[7] = molecular target: T5, mouse FAAH (Mus musculus, UniProt O08914); assay: FAAH fluorescent inhibition assay, mouse crude tissue homogenate; assay type: biochemical; settings: FAAH IC50 (5 min pre-incubation)
T5 sequence (O08914 1-579): T3 sequence (O08914 1-579)

[8] = molecular target: T1, human FAAH; assay: Ki and kinact determination on FAAH; assay type: biochemical
Outline: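 Crude baculovirus-expressed recombinant FAAH (High Five cell S9 fraction in 50 mM Tris/HCl pH 8.0, 1 mM CHAPS, 10% glycerol). OMP (100 μM final) was mixed with a range of test compound concentrations and held 5 min at 37 °C.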

[9] = Cassette dosing pharmacokinetics in mice; assay type: in vivo; settings: male, Swiss Webster, mouse, whole blood, po, 1 mg/kg
Outline: as §1

[10] = molecular target: T4, human sEH; assay: sEH fluorescent inhibition assay; assay type: biochemical; settings: compared to PF-750

O=C(Nc1ccc(Cl)cc1)N1CCC(Cc2cnc3ccccc3c2)CC1 [compound 2]
decrease in activity/potency toward FAAH [1]: 3 fold

O=C(Nc1ccc(C(F)(F)F)cc1)N1CCC(Cc2cccc(Oc3ccc(C(F)(F)F)cn3)c2)CC1 [compound 13]
IC50 [2]: > 10 µM
intensity of the FAAH band (ABPP) [3]: does not appear to fully inhibit the band corresponding to FAAH
other serine hydrolase bands (ABPP) [4]: neither 11, 13, 14, 18, nor PF-3845 had any effect on the intensity of other bands
t1/2 (half-life on the enzyme) ([5]; human sEH): 9.9 min
koff ([5]; read-out: koff × 10^–3): 1.2 s⁻¹
AUC [6]: 0.74 µM·h
Cmax [6]: 66 nM
IC50 [7]: > 10 µM
Ki [8]: 0.037 µM
kinact [8]: 0.000317 s⁻¹
kinact/KI [8]: 500000 M⁻¹ s⁻¹
AUC [9]: 0.75 µM·h
Cmax [9]: 65 nM

COc1ccc(NC(=O)N2CCC(Cc3cnc4ccccc4c3)CC2)cc1 [compound 5]
increase in activity/potency toward sEH [10]: 5 fold

COc1ccc(NC(=O)N2CCC(Cc3ccc4ccccc4c3)CC2)cc1 [compound 8]
increase in activity toward FAAH ([1]; compared to 5 (3-quinoline)): 4 fold

O=C(Nc1ccccc1F)N1CCC(Cc2cnc3ccccc3c2)CC1 [compound 3]
decrease in activity/potency toward FAAH [1]: 3 fold

NC(=O)c1cccc(-c2cccc(OC(=O)NC3CCCCC3)c2)c1 [URB597, cyclohexyl carbamic acid 3′-carbamoyl-biphenyl-3-yl ester, reference compound]
intensity of the FAAH band (ABPP) [3]: reduced
other serine hydrolase bands (ABPP) [4]: reduced the intensity of a band around 62.5 kDa

O=C(Nc1ccc(F)cc1)N1CCC(Cc2cnc3ccccc3c2)CC1 [compound 1]
increase in activity/potency toward sEH [10]: 7 fold
decrease in activity/potency toward FAAH [1]: 5 fold
